Experimental findings from publication PMC2835692 (Journal of cardiovascular pharmacology, 2009) are described below.

The subject of data set [1] is isolated stunned rat hearts. Nature of the data set: Langendorff isolated perfused rat heart, stunning. As to conditions: for Improvement in RPP versus controls: at 30-minute reperfusion; for Coronary flow rates versus controls: during reperfusion; for cTnI release versus controls: after ischemia.
In data set [2] the test system is cocultured neonatal rat cardiac fibroblasts/myocytes. Nature of the data set: MTT cell viability assay. The data set is classed as cell-based. Particulars: 24 hours incubation.
For data set [3], the target named is recombinant human MMP-9 catalytic domain (Homo sapiens, UniProt P14780). In words: Recombinant MMP fluorescent assay, MMP-9. The data set is classed as biochemical. As to conditions: read-out: IC50 MMP-9; 1 hour preincubation at 37°C.
recombinant human MMP-9 catalytic domain, sequence (P14780 107-444 limits assumed): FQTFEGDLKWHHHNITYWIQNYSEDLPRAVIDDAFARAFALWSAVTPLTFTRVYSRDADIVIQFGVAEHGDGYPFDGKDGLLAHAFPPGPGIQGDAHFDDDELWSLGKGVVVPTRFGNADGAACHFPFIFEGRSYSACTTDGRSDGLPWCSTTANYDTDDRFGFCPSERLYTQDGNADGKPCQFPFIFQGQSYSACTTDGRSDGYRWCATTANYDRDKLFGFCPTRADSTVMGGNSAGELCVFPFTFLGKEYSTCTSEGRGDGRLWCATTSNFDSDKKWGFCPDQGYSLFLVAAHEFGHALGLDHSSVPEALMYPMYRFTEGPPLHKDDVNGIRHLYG
In data set [4] the target is recombinant human MMP-12 catalytic domain (Homo sapiens, UniProt P39900). In words: Recombinant MMP fluorescent assay, MMP-12. The data set is classed as biochemical.
recombinant human MMP-12 catalytic domain, sequence (P39900 106-263 limits assumed): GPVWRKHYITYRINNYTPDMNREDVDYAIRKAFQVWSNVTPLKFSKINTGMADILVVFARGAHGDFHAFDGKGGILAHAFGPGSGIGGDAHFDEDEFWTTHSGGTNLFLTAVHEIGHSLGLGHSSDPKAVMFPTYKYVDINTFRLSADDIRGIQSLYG
Data set [5] addresses T1, recombinant human MMP-7 catalytic domain (Homo sapiens, UniProt P09237).
T1 sequence (P09237 95-267): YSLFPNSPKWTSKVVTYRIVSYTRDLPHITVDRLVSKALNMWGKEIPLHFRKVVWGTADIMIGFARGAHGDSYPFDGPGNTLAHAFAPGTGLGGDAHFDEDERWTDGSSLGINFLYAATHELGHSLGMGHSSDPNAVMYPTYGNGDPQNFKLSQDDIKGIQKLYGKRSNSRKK
In words: Recombinant MMP fluorescent assay, MMP-7. The data set is classed as biochemical. The method, boiled down: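 Kit-based fluorogenic substrate assay. Test compound was dissolved in DMSO, with 0.005% final DMSO in buffer (50 mM HEPES, 10 mM CaCl2, 0.05% Brij-35, pH 7.5). Substrate was added to start the reaction. Fluorescence (ex 335/em 405 nm) was read every 60 s for 30 min, with 1 s shaking between reads. Rates came from linear kinetic regions; IC50 from activity versus log[inhibitor]. o-Phenanthroline confirmed MMP-dependent cleavage.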

Data set [6] has as its target recombinant human MMP-8 catalytic domain (Homo sapiens, UniProt P22894). Nature of the data set: Recombinant MMP fluorescent assay, MMP-8. In kind it is biochemical. Particulars: read-out: IC50 MMP-8; 1 hour preincubation at 37°C.
The target in data set [7] is recombinant human MMP-2 catalytic domain (Homo sapiens, UniProt P08253). Nature of the data set: Recombinant MMP fluorescent assay, MMP-2. The data set is classed as biochemical. As to conditions: read-out: IC50 MMP-2; 1 hour preincubation at 37°C.
recombinant human MMP-2 catalytic domain, sequence (P08253 110-446 limits assumed): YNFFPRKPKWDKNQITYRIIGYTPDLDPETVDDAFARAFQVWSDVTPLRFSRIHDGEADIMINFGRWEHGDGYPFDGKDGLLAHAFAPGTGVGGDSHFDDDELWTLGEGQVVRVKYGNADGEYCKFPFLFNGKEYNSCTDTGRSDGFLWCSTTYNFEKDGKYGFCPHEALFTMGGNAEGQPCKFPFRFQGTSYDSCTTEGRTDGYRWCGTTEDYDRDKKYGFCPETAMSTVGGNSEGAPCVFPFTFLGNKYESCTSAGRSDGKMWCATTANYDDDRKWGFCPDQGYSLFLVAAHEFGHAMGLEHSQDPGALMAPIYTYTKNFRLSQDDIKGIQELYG
Data set [8] has as its system isolated infarcted rat hearts. In words: Langendorff isolated perfused rat heart, infarction. Particulars: 5 μM.
Data set [9] has as its target recombinant human MMP-3 catalytic domain (Homo sapiens, UniProt P08254). In words: Recombinant MMP fluorescent assay, MMP-3. In kind it is biochemical. As to conditions: read-out: IC50 MMP-3; 1 hour preincubation at 37°C.
The target of data set [10] is recombinant human MMP-13 catalytic domain (Homo sapiens, UniProt P45452). Nature of the data set: Recombinant MMP fluorescent assay, MMP-13. In kind it is biochemical. Particulars: read-out: IC50 MMP-13; 1 hour preincubation at 37°C.
Data set [11] addresses T2, recombinant human MMP-1 catalytic domain (Homo sapiens, UniProt P03956).
T2 sequence (P03956 100-269 limits assumed): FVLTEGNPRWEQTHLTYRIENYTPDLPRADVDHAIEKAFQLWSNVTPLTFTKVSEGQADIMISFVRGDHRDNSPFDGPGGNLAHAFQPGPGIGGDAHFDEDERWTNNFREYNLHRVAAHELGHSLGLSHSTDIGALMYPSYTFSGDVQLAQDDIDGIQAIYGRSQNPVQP
Nature of the data set: Recombinant MMP fluorescent assay, MMP-1. In kind it is biochemical. Particulars: read-out: IC50 MMP-1; 1 hour preincubation at 37°C.

Where [12] appears, read: read-out: IC50 MMP-12, 1 hour preincubation at 37°C.
The mark [13] stands for this setting: read-out: IC50 MMP-7, 1 hour preincubation at 37°C.

Like-named read-outs stand apart in the source and are kept apart here.

recombinant human MMP-8 catalytic domain, sequence (P22894 100-262 limits assumed): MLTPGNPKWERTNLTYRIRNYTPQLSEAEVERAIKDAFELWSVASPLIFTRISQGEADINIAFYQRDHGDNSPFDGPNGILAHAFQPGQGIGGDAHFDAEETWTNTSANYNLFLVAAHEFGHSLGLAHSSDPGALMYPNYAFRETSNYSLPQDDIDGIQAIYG
recombinant human MMP-3 catalytic domain, sequence (P08254 100-272 limits assumed): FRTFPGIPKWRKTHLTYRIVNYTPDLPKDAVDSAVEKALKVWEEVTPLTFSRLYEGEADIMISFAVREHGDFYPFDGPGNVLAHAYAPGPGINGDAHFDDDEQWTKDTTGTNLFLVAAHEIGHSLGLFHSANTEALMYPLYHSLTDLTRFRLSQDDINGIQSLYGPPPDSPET

As to `CC(C)[C@H](NS(=O)(=O)c1ccc(-c2ccc(Br)cc2)cc1)C(=O)O` [PD166793, reference compound], in [1] (5 μM, stunned hearts), the “Improvement in RPP versus controls” value is recorded as ~ 8%. Moreover, the “Coronary flow rates versus controls” value in data set [1] (5 μM, stunned hearts) is recorded as “did not improve coronary flow rates”. Also, the “cTnI release versus controls” value in [1] (stunned hearts) is recorded as “no significant changes in cTnI release”. For the same molecule, the “Concentration with loss of cell viability” value in [2] is on record as “greater than 10 μM”. In addition, the IC50 is 3000 nM in data set [3], under 50 nM in data set [4] (setting [12]), 3000 nM in data set [5] (setting [13]) and under 50 nM in data set [6].

With `O=C(NCc1ccc(-c2ccccc2)cc1)c1cccc(=O)n1O` [1,2-HOPO-2], in data set [1] (5 μM, data not shown), the “Peak systolic pressure (PSP)” value was “significant rise in PSP”. Further, the “Reduction in myocardial edema versus controls” value in data set [1] (5 μM, stunned hearts) is on record as ~ 10%. The “Collagen damage (opalation)” value in [1] (5 μM, stunned hearts (20-minute GNFI), controls 1.49 ± 1.0) came to 1.45 ± 0.89 AFU. Moreover, the “Improvement in RPP versus controls” value in data set [1] (5 μM, stunned hearts) is ~ 23%. The “Coronary flow rates versus controls” value in data set [1] (5 μM, stunned hearts) is on record as “higher coronary flow rates versus controls”; in data set [8] (conditions of infarction, data not shown) it was “higher coronary flow rates versus controls”. Besides, the “Reduction in ventricular wet weight versus controls” value in data set [1] (5 μM, stunned hearts, end of reperfusion) was ~ 15%. The Ventricular wet weight in data set [1] (5 μM, stunned hearts, end of reperfusion, controls 820 ± 72) is listed as 700 ± 34 mg. In addition, the “Wet to dry weight ratio (edema)” value in data set [1] (5 μM, stunned hearts, controls 5.4 ± 0.21) stood at 4.9 ± 0.02. For the same molecule, the “Reduction of muscle damage” value in data set [1] (abstract, troponin I) is ~ 25%. The “Improvement in coronary flow rates” value in data set [1] (abstract, versus controls) is recorded as ~ 22%. In data set [1] (stunned hearts), the “cTnI release versus controls” value is given as “significant reductions in cTnI release versus controls”. Further, the IC50 in [7] was 920 nM; in data set [9], 560 nM; in [3] it was 27100 nM; in data set [10], 4100 nM; in data set [11], over 50000 nM; in data set [4] (setting [12]), 18 nM. For the same molecule, the IC50 in data set [5] (setting [13]) was over 50000 nM; in data set [6], 86 nM. The “Reduction of collagen degradation versus controls” value in data set [8] (30-minute global ischemia (infarction), opalation) was ~ 60%. Moreover, in data set [8] (30-minute global ischemia (infarction), controls 1.53 ± 0.66), the “Collagen degradation (opalation)” value was determined as 0.56 ± 0.29 AFU. Also, in [8] (30-minute global ischemia, data not shown), the “Troponin I release” value was “significantly reduced troponin I release”. Moreover, in data set [8] (infarcted hearts, at 30-minute reperfusion), the “Improved recovery in RPP versus controls” value was ~ 17%. In addition, the “RPP in treated hearts” value in [8] (infarcted hearts, at 30-minute reperfusion, controls 28%) is 45%. In addition, in data set [2] (0.01-1000 μM tested), the “Concentration without compromise of cell viability (lack of cytotoxicity)” value is under 10 µM.

With `COc1ccc(S(=O)(=O)N(Cc2cccnc2)[C@@H](C(=O)NO)C(C)C)cc1` [CGS27023A], in data set [1] (5 μM, stunned hearts), the “Improvement in RPP versus controls” value is recorded as ~ 8%. Further, the “Coronary flow rates versus controls” value in data set [1] (5 μM, stunned hearts) is listed as “did not improve coronary flow rates”. Also, the “cTnI release versus controls” value in data set [1] (stunned hearts) is “no significant changes in cTnI release”. Moreover, the 50% inhibitory concentration (IC50) in [4] (IC50 MMP-12, 1 hour preincubation at 37°C) is under 50 nM; in data set [4] (IC50 MMP-12, as stated in discussion text) it was at most 50 nM; in [5] (IC50 MMP-7, 1 hour preincubation at 37°C), 500 nM.

For orientation: IC50 means the midpoint of a concentration-inhibition curve.
